In PMC4021529 (British Journal of Cancer, 2014):
Where “and” joins values, the source holds several entries; their conditions need not be identical. Equal entries are not always repeated. Entries after “also recorded” stand apart in the source; their conditions may differ. Marks after values point to notes of the source that are not given here.

Legend:
Assay type in all cases: in vivo, human
[1] = Phase I 3+3 dose escalation: MTD and dose-limiting toxicities; details: for maximum tolerated dose (MTD): Asian patients
In short: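 Open-label 3+3 escalation run separately for each schedule. Test compound given as a 2-h IV infusion every 3 weeks: A on day 1 (100, 200, 250, 300 mg, up to 400), B on days 1 and 8 (50, 100, 150, 200 mg, up to 250). MTD was the highest dose with DLT in ≤1 of 6 patients in course 1. Graded by CTCAE v3.0. Up to 18 patients treated at the MTD.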

advanced solid tumours = assay: Objective tumour response; details: for median PFS: all dose groups
In short: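 Patients with advanced solid tumours at two Taiwanese sites. Test compound given as a 2-h IV infusion on day 1 (schedule A) or days 1 and 8 (schedule B), every 3 weeks. CT or MRI at baseline and at the end of every other course, assessed by RECIST 1.0. PFS estimated by Kaplan–Meier.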

Plasma pharmacokinetics = details: for clearance / AUC(0-inf) / MRT / Vd: human, plasma, iv; for AUC0–∞,norm / Cmax,norm / AUC0–168,norm: gMean, dose normalised
[2] = schedule A, 100 mg (n=3), first 2-h i.v. infusion
[3] = schedule A, 200 mg (n=3), first 2-h i.v. infusion
[4] = schedule A, 250 mg (n=5), first 2-h i.v. infusion
[5] = schedule A, 300 mg (n=16), first 2-h i.v. infusion

CC[C@@H]1C(=O)N(C)c2cnc(Nc3ccc(C(=O)N[C@H]4CC[C@H](N5CCN(CC6CC6)CC5)CC4)cc3OC)nc2N1C(C)C [volasertib]
time of occurrence of DLTs ([1]; both schedules): 8–15 treatment days | patients with DLTs during course 1 ([1]; expansion cohort schedule A, 300 mg): Four patients | patients with DLTs ([1]; expansion cohort schedule B, 150 mg): None | patients with thrombocytopenia (grade 4) as DLT in first course ([1]; schedule A, 300 mg (MTD)): Two patients | patients with a DLT related to neutropenia ([1]; schedule A, 300 mg (MTD), 17 patients): Four patients | DLTs during course 1 ([1]; schedule A, 300 mg (n=6), dose escalation): No DLTs | duration of febrile neutropenia reported as DLT ([1]; schedule A, 300 mg, two patients): 3 days and 4 days | patients with DLTs in first treatment course ([1]; schedule A, 350 mg (n=3)): All three patients | maximum tolerated dose (MTD) ([1]; schedule A: 2-h i.v. infusion day 1 every 3 weeks): 300 mg | DLTs of thrombocytopenia (grade 4) ([1]; schedule B): no DLTs | patients with DLTs in first treatment course ([1]; schedule B, 200 mg (n=3)): two out of three patients | maximum tolerated dose (MTD) ([1]; schedule B: 2-h i.v. infusion days 1 and 8 every 3 weeks): 150 mg | DLTs after intra-individual dose escalation from MTD to a higher dose ([1]; up to 350 mg (schedule A, 3 patients) and 200 mg (schedule B, 1 patient)): No DLTs | partial responses in the study (advanced solid tumours; 59 treated patients, both schedules): two pre-treated patients; also recorded: Two partial responses | duration of stable disease, individual patient (advanced solid tumours; bladder urothelial cancer with lymph node metastasis, 50 mg schedule B): > 8 months | patients with stable disease as best overall response (advanced solid tumours; overall, both schedules): 26 (44.1%) patients (%) | patients with stable disease as best overall response (advanced solid tumours; schedule A): 14 (43.8%) patients (%) | median PFS (advanced solid tumours; schedule A): 49 days | patients with stable disease as best overall response (advanced solid tumours; schedule B): 12 (44.4%) patients (%) | median PFS (advanced solid tumours; schedule B): 56 days | best response of individual patient (advanced solid tumours; ureteral urothelial carcinoma (wild-type FGFR3), 350 mg schedule A, two courses): partial response | apparent terminal half-life (t1/2) (Plasma pharmacokinetics; 2-h i.v. infusion, summary across doses): 135 h | clearance (Plasma pharmacokinetics): > 770 mL/min | AUC(0-inf) (Plasma pharmacokinetics; 100 mg): 2140 ng·h/mL | MRT (Plasma pharmacokinetics; 100 mg): 163 h | Vd (Plasma pharmacokinetics; 100 mg): 7600 L | clearance (Plasma pharmacokinetics; 100 mg): 780 mL/min | AUC(0-inf) (Plasma pharmacokinetics; 200 mg): 3280 ng·h/mL | MRT (Plasma pharmacokinetics; 200 mg): 98.2 h | Vd (Plasma pharmacokinetics; 200 mg): 5980 L | clearance (Plasma pharmacokinetics; 200 mg): 1020 mL/min | AUC(0-inf) (Plasma pharmacokinetics; 250 mg): 6140 ng·h/mL | MRT (Plasma pharmacokinetics; 250 mg): 109 h | Vd (Plasma pharmacokinetics; 250 mg): 4440 L | clearance (Plasma pharmacokinetics; 250 mg): 679 mL/min | AUC(0-inf) (Plasma pharmacokinetics; 300 mg): 6260 ng·h/mL | MRT (Plasma pharmacokinetics; 300 mg): 103 h | Vd (Plasma pharmacokinetics; 300 mg): 4920 L | clearance (Plasma pharmacokinetics; 300 mg): 798 mL/min | AUC(0-inf) (Plasma pharmacokinetics; 350 mg): 9790 ng·h/mL | MRT (Plasma pharmacokinetics; 350 mg): 93 h | Vd (Plasma pharmacokinetics; 350 mg): 3320 L | clearance (Plasma pharmacokinetics; 350 mg): 596 mL/min | elimination route (Plasma pharmacokinetics; low exposures of main metabolite, data not shown): primarily eliminated unchanged | AUC0–∞,norm (Plasma pharmacokinetics; [2]): 21.4 ng·h/mL/mg | Cmax,norm (Plasma pharmacokinetics; [2]): 1.86 ng/mL/mg | AUC0–∞,norm (Plasma pharmacokinetics; [3]): 16.4 ng·h/mL/mg | Cmax,norm (Plasma pharmacokinetics; [3]): 2.70 ng/mL/mg | AUC0–∞,norm (Plasma pharmacokinetics; [4]): 24.6 ng·h/mL/mg | Cmax,norm (Plasma pharmacokinetics; [4]): 2.16 ng/mL/mg | AUC0–∞,norm (Plasma pharmacokinetics; [5]): 20.9 ng·h/mL/mg | Cmax,norm (Plasma pharmacokinetics; [5]): 1.63 ng/mL/mg | AUC0–∞,norm (Plasma pharmacokinetics; schedule A, 350 mg (n=2), first 2-h i.v. infusion): 28.0 ^a (ng h ml^−1) mg^−1 | Cmax,norm (Plasma pharmacokinetics; schedule A, 350 mg (n=3), first 2-h i.v. infusion): 1.93 ng/mL/mg | AUC0–168,norm (Plasma pharmacokinetics; schedule B, 50 mg (n=3), first 2-h i.v. infusion): 11.8 ^b (ng h ml^−1) mg^−1 | Cmax,norm (Plasma pharmacokinetics; schedule B, 50 mg (n=4), first 2-h i.v. infusion): 2.12 ng/mL/mg | Cmax,norm (Plasma pharmacokinetics; schedule B, 100 mg (n=3), first 2-h i.v. infusion): 2.34 ng/mL/mg | AUC0–168 (Plasma pharmacokinetics; schedule B, 100 mg, first 2-h i.v. infusion, n=2, individual values): 1390 ng·h/mL | AUC0–168,norm (Plasma pharmacokinetics; schedule B, 150 mg (n=14), first 2-h i.v. infusion): 12.6 ^d (ng h ml^−1) mg^−1 | Cmax,norm (Plasma pharmacokinetics; schedule B, 150 mg (n=15), first 2-h i.v. infusion): 1.56 ng/mL/mg | AUC0–168,norm (Plasma pharmacokinetics; schedule B, 200 mg (n=2), first 2-h i.v. infusion): 16.6 ^a (ng h ml^−1) mg^−1 | Cmax,norm (Plasma pharmacokinetics; schedule B, 200 mg (n=3), first 2-h i.v. infusion): 2.05 ng/mL/mg | accumulation (Plasma pharmacokinetics; schedule B, administration on day 1 and day 8): No accumulation
